From ChEMBL document CHEMBL5678801, “A benzothiophene inhibitor of mitogen-activated protein kinase-activated protein kinase 2 inhibits tumor necrosis factor alpha production and has oral anti-inflammatory efficacy in acute and chronic models of inflammation” (J Pharmacol Exp Ther, 2010) come the findings set out here.

In data set [1] the target is MAP kinase-interacting serine/threonine-protein kinase 1 (Homo sapiens, UniProt Q9BUB5). Briefly: Inhibition of recombinant MNK1 (unknown origin) expressed in Escherichia coli using KKKALSRQLSVAA as substrate incubated for 1 hr followed by substrate addition in presence of ATP. Put shortly: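 Recombinant MAPKAP kinase was first activated with activated p38α (1:50 molar ratio) and 250 μM ATP for 1 hr at 30°C. Activity was then assayed at Km(app) MgATP by ion-exchange separation of 33P-labeled product peptide. IC50 was taken from duplicate experiments.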
MAP kinase-interacting serine/threonine-protein kinase 1, sequence (Q9BUB5 whole entry): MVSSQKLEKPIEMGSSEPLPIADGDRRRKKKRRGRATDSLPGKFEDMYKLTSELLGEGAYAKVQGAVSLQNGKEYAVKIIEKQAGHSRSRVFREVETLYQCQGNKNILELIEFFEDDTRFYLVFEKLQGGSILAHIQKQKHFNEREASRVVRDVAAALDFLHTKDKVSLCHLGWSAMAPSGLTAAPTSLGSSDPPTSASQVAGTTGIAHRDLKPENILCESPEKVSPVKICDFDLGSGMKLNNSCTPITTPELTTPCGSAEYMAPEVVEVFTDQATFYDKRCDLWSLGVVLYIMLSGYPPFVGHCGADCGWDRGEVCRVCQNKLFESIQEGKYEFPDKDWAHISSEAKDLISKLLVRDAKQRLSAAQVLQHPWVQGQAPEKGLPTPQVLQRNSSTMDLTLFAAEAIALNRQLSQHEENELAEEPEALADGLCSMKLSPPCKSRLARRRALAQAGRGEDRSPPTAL

Data set [2] has as its target T1, Serine/threonine-protein kinase BRSK2 (Homo sapiens, UniProt Q8IWQ3).
T1 sequence (Q8IWQ3 whole entry): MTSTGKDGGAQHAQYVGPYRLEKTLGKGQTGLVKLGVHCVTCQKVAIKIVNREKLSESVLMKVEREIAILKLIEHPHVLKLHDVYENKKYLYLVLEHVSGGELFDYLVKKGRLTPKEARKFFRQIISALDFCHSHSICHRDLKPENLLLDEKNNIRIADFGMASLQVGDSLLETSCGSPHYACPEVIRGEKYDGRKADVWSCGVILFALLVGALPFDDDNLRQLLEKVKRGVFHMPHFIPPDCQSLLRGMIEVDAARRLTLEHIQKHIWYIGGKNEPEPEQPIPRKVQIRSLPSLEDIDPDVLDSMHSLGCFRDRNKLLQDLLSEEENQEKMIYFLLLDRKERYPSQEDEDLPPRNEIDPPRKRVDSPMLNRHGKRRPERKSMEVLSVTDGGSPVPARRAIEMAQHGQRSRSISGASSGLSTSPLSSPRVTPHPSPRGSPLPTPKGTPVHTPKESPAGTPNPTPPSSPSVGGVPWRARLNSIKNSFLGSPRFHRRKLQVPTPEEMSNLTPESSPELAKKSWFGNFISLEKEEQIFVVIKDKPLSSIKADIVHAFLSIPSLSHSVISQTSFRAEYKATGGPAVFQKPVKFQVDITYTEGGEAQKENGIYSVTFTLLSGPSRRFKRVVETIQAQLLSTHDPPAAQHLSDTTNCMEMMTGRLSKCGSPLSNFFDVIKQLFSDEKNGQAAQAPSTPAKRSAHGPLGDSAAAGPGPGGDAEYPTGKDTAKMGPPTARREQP
Briefly: Inhibition of BrSK2 (unknown origin). The essentials:
(§1)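 Kinase panel: 200 kinases were first screened at 1 μM inhibitor for percent inhibition. Those above 50% inhibition were then titrated for IC50. MgATP was fixed at the Km(app) determined for each enzyme.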

Data set [3] concerns the target T2, Mitogen-activated protein kinase kinase kinase 5 (Homo sapiens, UniProt Q99683).
T2 sequence (Q99683 whole entry): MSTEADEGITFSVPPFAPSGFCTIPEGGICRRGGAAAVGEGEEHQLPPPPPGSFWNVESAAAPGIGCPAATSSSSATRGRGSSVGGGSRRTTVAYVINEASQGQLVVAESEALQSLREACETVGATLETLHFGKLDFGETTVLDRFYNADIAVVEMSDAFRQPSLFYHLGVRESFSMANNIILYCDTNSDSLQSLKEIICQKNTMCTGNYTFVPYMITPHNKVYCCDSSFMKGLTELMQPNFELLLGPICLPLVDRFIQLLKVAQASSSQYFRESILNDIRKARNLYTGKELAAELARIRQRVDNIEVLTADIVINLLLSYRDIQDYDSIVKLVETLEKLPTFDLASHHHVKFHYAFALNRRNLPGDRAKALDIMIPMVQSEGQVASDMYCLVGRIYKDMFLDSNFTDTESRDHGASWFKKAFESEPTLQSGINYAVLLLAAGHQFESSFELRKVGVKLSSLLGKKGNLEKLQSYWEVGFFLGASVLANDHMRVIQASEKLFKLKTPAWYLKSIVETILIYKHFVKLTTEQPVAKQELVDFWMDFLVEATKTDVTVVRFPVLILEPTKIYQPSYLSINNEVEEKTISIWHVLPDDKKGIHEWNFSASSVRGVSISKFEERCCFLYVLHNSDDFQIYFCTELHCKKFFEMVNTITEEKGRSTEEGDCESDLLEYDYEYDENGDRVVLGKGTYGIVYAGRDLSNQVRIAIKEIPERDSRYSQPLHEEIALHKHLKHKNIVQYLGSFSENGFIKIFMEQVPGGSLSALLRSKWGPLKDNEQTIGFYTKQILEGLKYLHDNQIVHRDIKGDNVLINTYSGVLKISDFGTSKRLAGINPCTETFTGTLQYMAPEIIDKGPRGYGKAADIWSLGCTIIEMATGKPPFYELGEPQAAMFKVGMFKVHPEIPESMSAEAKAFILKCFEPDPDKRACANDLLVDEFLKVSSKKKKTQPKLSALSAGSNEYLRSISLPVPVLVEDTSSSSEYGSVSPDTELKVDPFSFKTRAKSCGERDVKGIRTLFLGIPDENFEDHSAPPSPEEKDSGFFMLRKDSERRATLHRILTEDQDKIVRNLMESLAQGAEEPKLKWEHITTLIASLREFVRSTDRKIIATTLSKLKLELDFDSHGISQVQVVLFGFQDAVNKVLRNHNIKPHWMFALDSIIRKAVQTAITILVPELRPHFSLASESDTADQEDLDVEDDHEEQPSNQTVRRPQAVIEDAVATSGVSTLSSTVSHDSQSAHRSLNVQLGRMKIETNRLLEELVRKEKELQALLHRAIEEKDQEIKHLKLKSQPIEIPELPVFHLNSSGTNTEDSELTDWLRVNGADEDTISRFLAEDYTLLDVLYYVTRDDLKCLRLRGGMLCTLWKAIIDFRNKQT
Briefly: Inhibition of ASK1 (unknown origin). The essentials:
as §1

The nature of data set [4]: Tmax in Sprague-Dawley rat measured upto 24 hrs by […] analysis. The class given is ADME. Conditions: in vivo. The essentials: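 Male Sprague-Dawley rats (275-300 g), carotid-catheterized and acclimated overnight. Dosing was i.v. at 1 mpk (n=2) in 70% saline/20% PEG-400/10% ethanol, or oral at 3 mpk (n=3) as a suspension in 0.5% HPMC/Tween. Plasma drug was measured by LC-MS/MS. Cmax and Tmax were read from individual profiles. t½ came from the terminal log-linear slope and AUC by the linear trapezoidal rule. CL = dose/AUC0-∞, Vdss = CL×MRT, F = dose-normalized AUC po/iv.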

Broadly, the IC50 is the midpoint of a concentration-inhibition curve. One may read the Tmax as the time at which the peak concentration occurs.

For `Cc1ccc(-c2ccc3c(ccc4sc5c(c43)NC[C@@H](C)NC5=O)n2)cn1`, the figures for the IC50 in data set [1], in data set [2] and in data set [3] were 3000 nM, 90 nM and 60 nM, respectively. In addition, the Tmax in data set [4] came out at 10.2 min.
